Assay results pooled from the literature.
Organism: Candida albicans
Observed: microbial growth
Technique: broth dilution

SMILES	strain	time	MIC
C/C(=N\c1nc(N)nc(/N=C(\C)c2c(O)c3ccccc3oc2=O)n1)c1c(O)c2ccccc2oc1=O	–	48 h	62.5 µg/mL
Nc1nn2c(-c3ccco3)cc(-c3ccc(OCc4ccccc4)cc3)nc2c1N=Nc1ccc(F)cc1	ATCC10231	–	125 µg/mL
C[C@@H]1[C@H](O)[C@@H](C)/C=C/C=C/C=C/C=C/C=C/C=C/C=C/[C@H](O[C@@H]2O[C@H](C)[C@@H](O)[C@H](N)[C@@H]2O)C[C@@H]2O[C@](O)(C[C@@H](O)C[C@@H](O)[C@H](O)CC[C@@H](O)C[C@@H](O)CC(=O)O[C@H]1C)C[C@H](O)[C@H]2C(=O)O	SP3903	48 h	< 0.25 µM
CC(=O)N1CCN(c2ccc(OCC3COC(Cn4ccnc4)(c4ccc(Cl)cc4Cl)O3)cc2)CC1 (centres unmarked)	ATCC10231	–	1.95 µg/mL
CC(=O)N1CCN(c2ccc(OCC3COC(Cn4ccnc4)(c4ccc(Cl)cc4Cl)O3)cc2)CC1 (centres unmarked)	–	48 h	1.95 µg/mL
CC(=O)N1CCN(c2ccc(OCC3COC(Cn4ccnc4)(c4ccc(Cl)cc4Cl)O3)cc2)CC1 (centres unmarked)	58288	48 h	16 µM
CC(=O)C1=NN(c2ccccc2)C(=C(C#N)C(=O)c2ccc(Nc3cnccn3)cc2)S1	ATCC10231	–	100 µg/mL
OC(Cn1cncn1)(Cn1cncn1)c1ccc(F)cc1F	1	24 h	128 µg/mL
CC(=O)N1CCN(c2ccc(OCC3COC(Cn4ccnc4)(c4ccc(Cl)cc4Cl)O3)cc2)CC1 (centres unmarked)	ATCC10231	48 h	8 µg/mL
N=c1sc(C(=O)c2ccc(Nc3cnccn3)cc2)nn1-c1ccc([N+](=O)[O-])cc1	ATCC10231	–	12.5 µg/mL
C/C(=N\NC(=O)/N=C(\C)c1c(O)c2ccccc2oc1=O)c1c(O)c2ccccc2oc1=O	–	48 h	31.2 µg/mL
Cc1ccc(N=Nc2c(N)nn3c(-c4ccco4)cc(-c4ccc(OCc5ccccc5)cc4)nc23)cc1	ATCC10231	–	31.3 µg/mL
OC(Cn1cncn1)(Cn1cncn1)c1ccc(F)cc1F	SP3902	48 h	8 µM
CCCCCCCCCCCC(=O)ON=C1C=CC(=C(C#N)c2ccccc2)C=C1	ATCC10231	48 h	512 µg/mL
